Screens (PubChem)
eIF4E-4G inh: eIF4E–eIF4G protein interaction inhibitors, primary screen, biochemical, uHTS, TR-FRET, eIF4GI fragment; Eukaryotic translation initiation factor 4E (Mus musculus) + Eukaryotic translation …; TR-FRET eIF4E-eIF4GI(517-606) binding, 2 h; inhibition, % at 21.7 µM; 220,000 tested, 0.37% active; AID 782, 2007;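 also: 0% = full FRET control wells and 100% = background wells lacking eIF4GI fragment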
14-3-3 Bad inh: inhibitors of 14-3-3 zeta/Bad binding, primary screen, biochemical, TR-FRET, bovine 14-3-3 zeta; inhibition, % at 21.7 µM; TR-FRET 14-3-3zeta/Dy647-pBad peptide displacement, 1 h; 220,000 tested, 0.71% active; 14-3-3 protein zeta/delta (Bos taurus), P63103; AID 781, 2007;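 active = inhibition above about 70%, limit read from the data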;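 also: 0% = full 14-3-3 plus peptide FRET controls and 100% = background without 14-3-3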
Target sequence (P63103 whole entry, looked up): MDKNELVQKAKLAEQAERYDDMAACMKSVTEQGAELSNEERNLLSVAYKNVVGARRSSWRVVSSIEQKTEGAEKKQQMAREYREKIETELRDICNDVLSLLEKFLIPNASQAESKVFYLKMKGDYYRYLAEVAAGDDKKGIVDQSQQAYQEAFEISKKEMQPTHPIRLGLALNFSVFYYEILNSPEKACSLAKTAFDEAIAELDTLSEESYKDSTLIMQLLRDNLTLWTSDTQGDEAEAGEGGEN
Diaphorase act: compounds boosting diaphorase resazurin reduction – biochemical, uHTS, resorufin fluorescence, counter-screen for diaphorase-coupled primary assays, primary screen. Diaphorase/resazurin coupled assay, 16 min; hits give high values; 1 = vehicle wells, 0 = NADH-free wells. activation factor at 20 µM. AID 1229, 2008. 190,000 tested, 0.005% active;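 active = diaphorase activity raised at least twofold by the compound at 20 µM; inactive = activation factor below 2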
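Measured by – red resorufin fluorescence at 544/590 nm excitation/emission · Test system – Clostridium kluyveri diaphorase, purified enzyme · Incubation – reaction time 16 min, room temperature · Buffer or medium – 50 mM HEPES pH 7.4 with 4.542 mM MgCl2, 0.005% Tween 20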
Hck-Nef inh: inhibitors of Nef-activated human Hck kinase, primary screen, biochemical, Z-Lyte FRET, 384-well, Hck-YEEI | inhibition, % at 20 µM | AID 463187, 2010 | Tyrosine-protein kinase HCK (Homo sapiens), P08631 | 220,000 tested, 0.68% active | Recombinant Hck-YEEI plus Nef, Z-Lyte FRET kinase assay;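 active = Hck-Nef kinase inhibition above about 50%, limit read from the data; inactive = inhibition below that limit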;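 also: 0% = DMSO with Hck plus Nef and 100% = Hck alone without Nef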
NCF1 inh: p47phox/p22phox peptide binding inhibitors, primary screen, biochemical, uHTS, NADPH oxidase regulatory subunit. inhibition, % at 24.7 µM. fluorescence polarization, 2 h. Neutrophil cytosol factor 1 (Homo sapiens), P14598. 220,000 tested, 0.53% active;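 also: 0% = p47phox with labelled peptide and 100% = labelled peptide alone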
Hck Nef conf: retest of Hck:Nef kinase inhibitor hits, confirmation, biochemical, Z-Lyte FRET, 384-well, p-Tyr peptide counterscreen; shares compounds with Hck-Nef inh; Recombinant Hck-YEEI:Nef, Z-Lyte FRET kinase assay; calls only at 10 µM; 1,300 tested, 28% active; AID 463188, 2010;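 active = average inhibition of at least 50%, with Z-scores no higher than 3 in both the phospho-tyrosine peptide and fluorescence counterscreens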
The depositor's hits bear a star; i = inactive; / = not tested or not shown; + = active, no number. An excerpt weighted towards active compounds, which were near 2% of everything screened.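 The calls were made as follows, unless noted: active = inhibition above about 30% (limit read from the data); inactive = the rest.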

SMILES	eIF4E-4G inh	14-3-3 Bad inh	Diaphorase act	Hck-Nef inh	NCF1 inh	others
CCOc1ccc2nc(N=Nc3c(O)[nH]c(=S)[nH]c3=O)sc2c1	-0.3	8.7	0.8	0.0	-50.7
O=C(O)CCn1cc(C=C2C(=O)NC(=S)NC2=O)c(-c2ccccc2)n1	7.7	29.3	0.8	90.0*	-17.8	Hck Nef conf=i
COc1cc(CC2(CCc3ccncc3)C(=O)N(C)C(=O)N(C)C2=O)cc(OC)c1OC	-1.2	-8.9	0.9	18.8	2.4
Cn1c(O)c(C=NC2CCCCCC2)c(=O)[nH]c1=S	-2.1	1.6	1	12.4	-4.1
COc1ccc(C2NCCc3[nH]cnc32)cc1 (centres undefined)	-0.1	-4.9	1	8.6	-5.0
Cc1ccc(CC(=O)N2CCN(Cc3ccccc3)CC2)cc1	0.2	-14.9	1	19.7	0.6
Cc1ccc(OP(N)(=O)Oc2ccc(C)cc2)cc1	-5.0	-7.5	1	-13.9	-2.8
Cn1c(O)c(C=NC2CCN(Cc3ccccc3)CC2)c(=O)[nH]c1=O	79.5*	0.5	/	17.7	-3.5
CCCCOCCCn1c(N)c(C(=O)OCCOC)c2nc3ccccc3nc21	/	/	1	30.1	-2.7
O=C(c1ccncc1)C12CN3CN(CN(C3)C1)C2	-1.1	85.0*	0.9	-0.1	-19.0
CCCCCCn1c(N)c(C(=O)NCCN2CCOCC2)c2nc3ccccc3nc21	1.4	3.8	0.7	64.8*	-35.9	Hck Nef conf=i
CCOC(=O)c1nc2ccccc2c(=O)n1-c1ccc(C)cc1	1.4	8.4	0.9	0.0	-18.3
CN(C(=O)Oc1ccc(C(C)(C)C)cc1)c1ccccc1	1.5	-4.1	1	4.1	-10.6
C=CCN1C(=O)NC(=O)/C(=C\c2ccc(-c3ccccc3[N+](=O)[O-])o2)C1=O	2.8	-13.7	0.7	70.0*	-5.2	Hck Nef conf=+
CC(=O)N1N=C2C3CCN(CC3)C2C1c1ccc(F)cc1 (centres undefined)	0.7	-13.0	1	0.1	-16.9
CCCC(=O)NC(Oc1ccccc1Cl)C(Cl)(Cl)Cl (centres undefined)	2.4	77.3*	1	0.9	-7.9
O=C1NC(=O)N(Cc2ccco2)C(=O)/C1=C/c1ccc(-c2cccc([N+](=O)[O-])c2)o1	6.5	22.5	0.7	52.4*	-23.0	Hck Nef conf=+
COCCCn1c(N)c(C(=O)NCCC(C)C)c2nc3ccccc3nc21	3.6	-1.3	0.7	50.2*	-54.8	Hck Nef conf=i
Cc1nc2cc(F)ccc2n1C1CCN(Cc2nnnn2CCc2ccccc2)CC1	-6.8	80.2*	0.8	2.8	-1.4
Cc1cc(/C=C2/C(=O)NC(=O)N(Cc3ccco3)C2=O)c(C)n1-c1ccccc1	1.6	2.0	0.9	2.9	-96.3
Cc1nn(Cc2ccccc2)c(Cl)c1C(=O)OCC(=O)N1CCCC1	-0.1	-6.1	1.1	-11.5	-8.5
Fc1ccc2c(c1)nnn2C1CCN(Cc2c(Cl)cccc2Cl)CC1	2.4	-8.2	0.8	7.6	-15.2
Cc1cccc(N2C(=O)NC(=O)/C(=C/c3ccc(-c4ccc(C(=O)O)c(Cl)c4)o3)C2=O)c1	2.6	-12.8	0.8	58.9*	-10.9	Hck Nef conf=i
CCC(C)N1CCN(C(=O)Cc2ccccc2)CC1 (centres undefined)	-0.5	80.1*	0.8	-21.1	-8.3
COc1ccc(Cc2c(O)[nH]c(=O)[nH]c2=O)c(OC)c1	-2.9	-2.9	/	17.1	-9.9
O=C1NC(=O)N(Cc2ccc(F)cc2)C(=O)/C1=C\c1ccc(N2CCCC2)cc1	10.3	-6.5	/	23.1	193.4*
CCN(CC)c1ccc(/C=C2/C(=O)NC(=O)N(Cc3ccco3)C2=O)cc1	1.7	-25.9	0.8	1.4	167.8*
